Results taken from ChEMBL document CHEMBL1130339, “Structural analogues of the calanolide anti-HIV agents. Modification of the trans-10,11-dimethyldihydropyran-12-ol ring (ring C)” (J Med Chem, 1997).

Tests used:
[1] = biological target: Human immunodeficiency virus type 1 reverse transcriptase (Human immunodeficiency virus 1, UniProt Q72547); experiment: Inhibition of HIV-1 reverse transcriptase using a poly(rC):oligo(dG)12-18 template primer
How it was run: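 HIV-1 reverse transcriptase inhibition was measured with a poly(rC):oligo(dG)12-18 template:primer system.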

CEM-SS [2] = experiment: Antiviral activity against HIV-1 determined by concentration which resulted in cytotoxicity of 50% of CEM-SS cell population relative to drug-free controls; assay type: functional, cell-based; details: Homo sapiens
How it was run: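 Cytotoxicity in uninfected CEM-SS cells (RPMI 1640, 10% heat-inactivated FCS, 25 mM HEPES, antibiotics; 37 °C, 5% CO2). Compounds dissolved in DMSO, diluted in medium, top concentration 100 µM, duplicate wells per concentration. 10^4 cells/well, 6-day incubation, viability by XTT dye. IC50 = concentration reducing cell growth by 50% of uninfected controls.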

CEM-SS [3] = experiment: Concentration required to protect CEM-SS cells from HIV-1 mediated cytopathicity by 50% relative to drug-free controls was determined; assay type: functional, cell-based, Homo sapiens
How it was run: (§1)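 CEM-SS cells were infected with HIV-1 RF at MOI about 0.12 TCID50/cell for 4 h at 37 °C, then the virus supernatant was removed. Cells at 10^4/well were exposed to compound diluted from DMSO (maximum 100 µM) in triplicate wells. After 6 days at 37 °C, 5% CO2, viability was read with XTT. EC50 = concentration giving 50% protection from viral cytopathicity relative to infected controls.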

[4] = Therapeutic Index (IC50/EC50)
How it was run: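 Ratio of cytotoxic IC50 in uninfected CEM-SS cells to antiviral EC50 in HIV-1 RF-infected CEM-SS cells, both from 6-day XTT viability readings. Not determined when no EC50 was available.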

CEM-SS [5] = experiment: Concentration required to protect CEM-SS cells from HIV-1 mediated uM; assay type: functional, cell-based, Homo sapiens; how it was run: as §1

Row | Structure (SMILES) | EC50 [1] | EC50 (CEM-SS [3]; Homo sapiens, CEM-SS) | EC50 (CEM-SS [5]) | EC50 (CEM-SS [3]; cem-ss) | IC50 (CEM-SS [2]) | TI [4]
1 | CCCc1cc(=O)oc2c3c(c4c(c12)OC(C)(C)C=C4)O[C@H](CC)[C@@H](C)[C@H]3O (racemic) | 2 µM | 1.7 µM | – | – | 14 µM | 8.2 Ratio
2 | CCCc1cc(=O)oc2c3c(c4c(c12)OC(C)(C)C=C4)O[C@H](C(C)C)[C@H](C)[C@@H]3O (racemic) | – | – | Not Active | – | 6.9 µM | –
3 | CCCc1cc(=O)oc2c3c(c4c(c12)OC(C)(C)C=C4)O[C@H](C)[C@H](C)[C@@H]3O (racemic) [CALANOLIDE C] | – | – | Not Active | – | 18 µM | –
4 | CCCc1cc(=O)oc2c3c(c4c(c12)OC(C)(C)C=C4)O[C@H](CC)[C@H](C)[C@@H]3O (racemic) | – | – | Not Active | – | 12 µM | –
5 | CCCc1cc(=O)oc2c3c(c4c(c12)OC(C)(C)C=C4)O[C@H](CC)[C@@H](C)[C@@H]3O (racemic) | 3.2 µM | 2 µM | – | – | 18 µM | 9 Ratio
6 | CCCc1cc(=O)oc2c(C(=O)C(C)C(C)(C)O)c(O)c3c(c12)OC(C)(C)C=C3 (racemic) | – | – | Not Active | – | – | –
7 | CCCc1cc(=O)oc2c3c(c4c(c12)OC(C)(C)C=C4)OC[C@H](C)C31OCOCO1 (racemic) | – | – | Not Active | – | 6.3 µM | –
8 | CCCc1cc(=O)oc2c3c(c4c(c12)OC(C)(C)C=C4)OC[C@H](C)[C@@H]3O (racemic) | 50 µM | 7.2 µM | – | – | 22 µM | 3.1 Ratio
9 | CCCc1cc(=O)oc2c(C(=O)C(C)(C)C(C)O)c(O)c3c(c12)OC(C)(C)C=C3 (racemic) | – | – | Not Active | – | 37 µM | –
10 | CCCc1cc(=O)oc2c3c(c4c(c12)OC(C)(C)C=C4)O[C@H](C(C)C)[C@@H](C)[C@H]3O (racemic) | – | – | Not Active | – | 6.5 µM | –
11 | CCCc1cc(=O)oc2c(C(O)CC)c(OCC)c3c(c12)OC(C)(C)C=C3 (racemic) | – | – | Not Active | – | 16 µM | –
12 | CCCc1cc(=O)oc2c3c(c4c(c12)OC(C)(C)C=C4)O[C@H](C(C)C)[C@@H](C)[C@@H]3O (racemic) | – | – | Not Active | – | 6.5 µM | –
13 | CCCc1cc(=O)oc2c1c1c(c3oc(C)c(C)c(=O)c32)C=CC(C)(C)O1 | – | – | Not Active | – | > 100 µM | –
14 | CCCc1cc(=O)oc2c3c(c4c(c12)OC(C)(C)C=C4)O[C@H](C)[C@@H](C)[C@@H]3O [CALANOLIDE A] | 0.32 µM | 0.27 µM | – | – | 23 µM | 85 Ratio
15 | CCCc1cc(=O)oc2c(C(=O)CC)c(OCC)c3c(c12)OC(C)(C)C=C3 | – | – | Not Active | – | 6.6 µM | –
16 | CCCc1cc(=O)oc2c3c(c4c(c12)OC(C)(C)C=C4)O[C@H](CC)[C@H](C)[C@H]3O (racemic) | – | – | Not Active | – | 21 µM | –
17 | CCCc1cc(=O)oc2c3c(c4c(c12)OC(C)(C)C=C4)OC[C@H](C)[C@H]3O (racemic) | – | – | Not Active | – | 22 µM | –
18 | CCCc1cc(=O)oc2c3c(c4c(c12)OC(C)(C)C=C4)O[C@H](C)[C@@H](C)[C@@H]3O (racemic) [CALANOLIDE A] | 0.97 µM | – | – | 0.49 µM | – | 47 Ratio
19 | CCCc1cc(=O)oc2c(C(=O)[C@@H](C)[C@H](C)O)c(O)c3c(c12)OC(C)(C)C=C3 (racemic) | – | 2.3 µM | – | – | 22 µM | 9.6 Ratio
20 | CCCc1cc(=O)oc2c(C(=O)[C@H](C)[C@H](C)O)c(O)c3c(c12)OC(C)(C)C=C3 (racemic) | – | 6.2 µM | – | – | 24 µM | 3.9 Ratio

Now from value to molecule, other results behind:

Row | EC50 [1] | EC50 (CEM-SS [3]; Homo sapiens, CEM-SS) | EC50 (CEM-SS [5]) | EC50 (CEM-SS [3]; cem-ss) | Structure (SMILES) | IC50 (CEM-SS [2]) | TI [4]
21 | – | – | Not Active | – | CCCc1cc(=O)oc2c3c(c4c(c12)OC(C)(C)C=C4)OC(C)(C)CC3O (racemic) | 11 µM | –
22 | – | – | Not Active | – | CCCc1cc(=O)oc2c3c(c4c(c12)OC(C)(C)C=C4)OC(C)(C)[C@H](C)C3=O (racemic) | 2.4 µM | –
23 | – | – | Not Active | – | CCCc1cc(=O)oc2c3c(c4c(c12)OC(C)(C)C=C4)O[C@H](C)C(C)(C)[C@@H]3O | 20 µM | –
24 | – | > 100 µM | – | – | CCCc1cc(=O)oc2c3c(c4c(c12)OC(C)(C)C=C4)O[C@H](C)C(C)(C)C3=O | 19 µM | –
25 | 5 µM | 5.7 µM | – | – | CCCc1cc(=O)oc2c3c(c4c(c12)OC(C)(C)C=C4)OC(C)(C)[C@H](C)[C@H]3O (racemic) | 21 µM | 3.7 Ratio
26 | – | – | Not Active | – | CCCc1cc(=O)oc2c3c(c4c(c12)OC(C)(C)C=C4)O[C@H](C(C)C)[C@@H](C)C3=O (racemic) | 21 µM | –
27 | > 100 µM | 2.8 µM | – | – | CCCc1cc(=O)oc2c3c(c4c(c12)OC(C)(C)C=C4)O[C@H](C)[C@H](C)C3=O (racemic) | 12 µM | 4.3 Ratio
28 | 40 µM | 1.2 µM | – | – | CCCc1cc(=O)oc2c3c(c4c(c12)OC(C)(C)C=C4)O[C@H](C)[C@@H](C)C3=O (racemic) | 19 µM | 16 Ratio
29 | – | – | Not Active | – | CCCc1cc(=O)oc2c3c(c4c(c12)OC(C)(C)C=C4)OC[C@H](C)C3=O (racemic) | – | –
30 | – | > 100 µM | – | – | CCCc1cc(=O)oc2c3c(c4c(c12)OC(C)(C)C=C4)O[C@H](CC)[C@@H](C)C3=O (racemic) | 18 µM | –
31 | 32 µM | 2.4 µM | – | – | CCCc1cc(=O)oc2c3c(c4c(c12)OC(C)(C)C=C4)O[C@H](C)C(C)(C)[C@H]3O (racemic) | 15 µM | 6.2 Ratio
32 | – | > 100 µM | – | – | CCCc1cc(=O)oc2c3c(c4c(c12)OC(C)(C)C=C4)O[C@H](C)[C@H](C)[C@H]3O (racemic) | 20 µM | –
33 | – | > 100 µM | – | – | CCCc1cc(=O)oc2c3c(c4c(c12)OC(C)(C)C=C4)OC(C)(C)[C@H](C)[C@@H]3O (racemic) | 21 µM | –
